Experimental findings from ChEMBL document CHEMBL1136288, “A catch-and-release strategy for the combinatorial synthesis of 4-acylamino-1,3-thiazoles as potential CDK5 inhibitors” (Bioorg Med Chem Lett, 2003) are described below.

The target of assay [1] is T1, Cyclin-dependent kinase 5/CDK5 activator 1 (Homo sapiens, UniProt Q00535). Nature of the assay: Ability to inhibit Cyclin-dependent kinase 5-p35. The format is protein-complex assay. In short, it runs like this: (§1)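 CDK5/GST-p25 was at 0.5 nM and CDK2/GST-cyclin A at 4 nM. Incubated 30 min at 37 °C, stopped with streptavidin SPA beads/EDTA, and counted. IC50 came from a sigmoidal dose-response fit, averaged when repeated.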
T1 sequence (Q00535 whole entry): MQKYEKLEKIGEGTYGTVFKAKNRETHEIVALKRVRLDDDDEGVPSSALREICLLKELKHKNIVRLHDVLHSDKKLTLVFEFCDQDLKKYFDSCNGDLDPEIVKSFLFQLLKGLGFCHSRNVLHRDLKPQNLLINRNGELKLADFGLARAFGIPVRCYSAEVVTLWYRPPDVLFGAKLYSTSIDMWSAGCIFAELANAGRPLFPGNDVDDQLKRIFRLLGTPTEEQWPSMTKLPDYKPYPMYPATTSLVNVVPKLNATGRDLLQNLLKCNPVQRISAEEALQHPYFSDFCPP
T1 sequence (Q15078 whole entry, further chain): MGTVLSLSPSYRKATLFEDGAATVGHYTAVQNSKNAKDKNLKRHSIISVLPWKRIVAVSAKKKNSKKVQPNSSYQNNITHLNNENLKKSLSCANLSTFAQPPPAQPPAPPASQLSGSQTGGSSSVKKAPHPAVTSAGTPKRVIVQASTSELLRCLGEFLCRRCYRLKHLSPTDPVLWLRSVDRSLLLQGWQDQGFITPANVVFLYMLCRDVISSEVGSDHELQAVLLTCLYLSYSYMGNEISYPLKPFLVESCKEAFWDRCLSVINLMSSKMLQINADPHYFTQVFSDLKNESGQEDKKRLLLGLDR

The target in assay [2] is Cyclin-dependent kinase 2/cyclin A (Homo sapiens, UniProt P24941). Briefly: Ability to inhibit cyclin-dependent kinase 2-cyclin A. Format: protein-complex assay. Summed up:
as §1

In assay [3] the target is T2, Cyclin-dependent kinase 5/CDK5 activator 1 (Homo sapiens) (UniProt Q00535+Q15078). Briefly: Inhibition of Cyclin-dependent kinase 5-p35nck5a at 20 uM. The format is protein-complex assay.
T2 sequence (Q00535 whole entry): as the sequence (Q00535 whole entry) above
T2 sequence (Q15078 99-307 partner limits assumed): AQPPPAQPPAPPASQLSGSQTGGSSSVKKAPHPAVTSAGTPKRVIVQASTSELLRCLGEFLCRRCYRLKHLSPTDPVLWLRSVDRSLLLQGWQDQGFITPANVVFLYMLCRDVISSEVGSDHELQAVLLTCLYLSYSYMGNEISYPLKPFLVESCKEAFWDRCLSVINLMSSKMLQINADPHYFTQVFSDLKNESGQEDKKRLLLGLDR
In assay [4] the target is T2, Cyclin-dependent kinase 5/CDK5 activator 1 (Homo sapiens). Nature of the assay: Inhibition of Cyclin-dependent kinase 5-p35nck5a. The settings on record: concentration not given here. The format is protein-complex assay. Summed up:
as §1

In assay [5] the target is T1, Cyclin-dependent kinase 5/CDK5 activator 1. Briefly: Inhibition of Tau Protein Kinase II (TPK II). Format: protein-complex assay. Summed up:
as §1

Assay [6] in a line: Specificity for CDK5 over Cyclin-dependent kinase 2-cyclin A.

As usually defined, the IC50 is the concentration that gives 50% inhibition. A high value points to weaker potency. `O=C(Nc1csc(Cc2c(Cl)cccc2Cl)n1)NN(Cc1ccccc1)Cc1ccccc1` displayed an IC50 in assay [1] of over 100 µM.

`O=C(Nc1csc(COc2ccccc2)n1)NN1CCOCC1`: the IC50 was 80 µM in assay [1] and over 100 µM in assay [2]. Take `O=C(Nc1csc(-c2ccc(Cl)cc2)n1)NN1CCOCC1`: the IC50 in assay [1] is over 100 µM. Regarding `O=C(Nc1csc(-c2ccccc2)n1)NN1CCOCC1`, the IC50 in assay [1] came out at 9 µM; in assay [2] it was 6 µM.

As to `O=C(NOc1ccccc1)Nc1csc(-c2ccccc2)n1`, the IC50 in assay [1] is 8 µM; in assay [2], 35 µM.

As to `O=C(Nc1csc(CSc2ccccc2)n1)NN1CCOCC1`, the IC50 in assay [1] and in assay [2] was 30 µM each time.

The molecule `COC[C@H]1CCCN1NC(=O)Nc1csc(Cc2c(Cl)cccc2Cl)n1` registered a 50% inhibitory concentration (IC50) in assay [1] of over 100 µM.

As for `CN(NC(=O)Nc1csc(Cc2c(Cl)cccc2Cl)n1)c1ccccc1`, the half-inhibitory concentration (IC50) worked out at 10 µM in assay [1] and 60 µM in assay [2]. As to `O=C(NOc1ccccc1)Nc1csc(Cc2ccccc2)n1`, the IC50 in assay [1] was 20 µM; in assay [2], over 100 µM. For the molecule `O=C(Nc1csc(-c2cccs2)n1)NN1CCOCC1`, the results for the half-maximal inhibitory concentration (IC50) in assay [1] and in assay [2] were 30 µM and 10 µM, respectively. Consider `O=C(NOC1CCCCO1)Nc1csc(Cc2c(Cl)cccc2Cl)n1` (stereo unspecified), for which the IC50 in assay [1] was 3 µM; in assay [2] it was 90 µM. As for `O=C(Nc1csc(Cc2ccccc2)n1)NN1CCOCC1`, the IC50 in assay [1] is 55 µM; in assay [2], over 100 µM. Regarding `CNNC(=O)Nc1csc(Cc2c(Cl)cccc2Cl)n1`, the IC50 in assay [1] is over 100 µM. For `CONC(=O)Nc1csc(Cc2c(Cl)cccc2Cl)n1`, the IC50 in assay [1] is 9 µM; in assay [2] it was over 100 µM.

In the case of `O=C(NOc1ccccc1)Nc1csc(Cc2c(Cl)cccc2Cl)n1`, the IC50 in assay [1] is 0.9 µM; in assay [2], over 100 µM. Take `CCONC(=O)Nc1csc(Cc2c(Cl)cccc2Cl)n1`: the IC50 in assay [1] turned out to be 5 µM; in assay [2] it was 20 µM. In assay [1], `O=C(NNc1ccccc1)Nc1csc(Cc2c(Cl)cccc2Cl)n1` registered an IC50 of over 100 µM.

Consider `Cc1cccc(-c2nc(NC(=O)NN3CCOCC3)cs2)c1`, for which the concentration for half-maximal inhibition (IC50) in assay [1] is 30 µM; in assay [2], 20 µM. Usually inhibition stands for the drop in the measured response relative to a control, in per cent. `O=C(NOCc1ccccc1)Nc1csc(Cc2c(Cl)cccc2Cl)n1`: the inhibition in assay [3] was 40%.

In the case of `O=C(Nc1csc(CS(=O)(=O)c2ccccn2)n1)NN1CCOCC1`, the IC50 came to 10 µM in assay [1] and 5 µM in assay [2].

Consider `O=C(Nc1csc(-c2ccccc2Cl)n1)NN1CCOCC1`, for which the IC50 in assay [1] is 30 µM; in assay [2], 10 µM.

On to `O=C(Nc1csc(Cc2c(Cl)cccc2Cl)n1)NN1CCCCC1`, for which the IC50 in assay [1] was 6 µM; in assay [2], 30 µM. With `C=CCONC(=O)Nc1csc(Cc2c(Cl)cccc2Cl)n1`, the IC50 amounted to 6 µM in assay [1] and 40 µM in assay [2]. As for `CCc1nc(NC(=O)NN2CCOCC2)cs1`, in assay [1], the IC50 was over 100 µM. `COc1ccc(OCc2nc(NC(=O)NN3CCOCC3)cs2)cc1`: the values for the IC50 in assay [1] and in assay [2] were 30 µM and 20 µM, respectively. For the molecule `CS(=O)(=O)Cc1nc(NC(=O)NN2CCOCC2)cs1`, in assay [4], the inhibition amounted to 35%. Take `CN(C)NC(=O)Nc1csc(Cc2c(Cl)cccc2Cl)n1`: the IC50 in assay [1] came to 4 µM; in assay [2], 10 µM. As for `Cc1ccc(-c2nc(NC(=O)NN3CCOCC3)cs2)cc1`, the IC50 in assay [1] is over 100 µM. Regarding `O=C(Nc1csc(Cc2c(Cl)cccc2Cl)n1)NN1CCCCCC1`, the results for the IC50 in assay [1] and in assay [2] were 10 µM and 70 µM, respectively.

`Cc1cccc(-c2nc(NC(=O)NOc3ccccc3)cs2)c1`: the IC50 in assay [1] was 16 µM; in assay [2], over 100 µM. On to `CC(C)(C)ONC(=O)Nc1csc(Cc2c(Cl)cccc2Cl)n1`, for which the values for the half-inhibitory concentration (IC50) in assay [1] and in assay [2] were 1 µM and 15 µM, respectively. As for `CS(=O)(=O)Cc1nc(NC(=O)NOc2ccccc2)cs1`, the IC50 in assay [1] is 6 µM; in assay [2], 90 µM. By Ki is commonly meant the equilibrium dissociation constant of an inhibitor or competing ligand from its target. Regarding `O=C(Nc1csc(Cc2c(Cl)cccc2Cl)n1)NN1CCOCC1`, the affinity in assay [5], expressed as Ki, was 500 nM. Besides, the half-maximal inhibitory concentration (IC50) in assay [1] stood at 1 µM; in assay [2] it was 10 µM; in assay [6] it was 10 µM. Take `O=C(Nc1csc(Cc2ccccc2Cl)n1)NN1CCOCC1`: the inhibition in assay [4] is 30%. In assay [1], `CNN(C)C(=O)Nc1csc(Cc2c(Cl)cccc2Cl)n1` had an IC50 of over 100 µM. Consider `O=C(Nc1csc(Cc2ccc(Br)cc2)n1)NN1CCOCC1`, for which, in assay [4], the inhibition amounted to 26%. `NNC(=O)Nc1csc(Cc2c(Cl)cccc2Cl)n1` gave an IC50 in assay [1] of over 100 µM. Regarding `O=C(Nc1csc(Cc2c(Cl)cccc2Cl)n1)NN1CCCC1`, the IC50 in assay [1] turned out to be 3 µM; in assay [2] it was 20 µM. In assay [1], `O=C(NOCc1c(F)c(F)c(F)c(F)c1F)Nc1csc(Cc2c(Cl)cccc2Cl)n1` had an IC50 of over 100 µM.
